In PMC5218545 (Angewandte Chemie (International ed. in English), 2016):

Assays:
Assay type in all cases: biochemical
[1] = molecular target: T1, recombinant purified enzyme 15-LOX-1 (Homo sapiens, UniProt P16050); assay: ABPP two-step labeling of recombinant purified 15-LOX-1; settings: 10 min incubation with inhibitor, then 2 min with probe N144
T1 sequence (P16050 1-662): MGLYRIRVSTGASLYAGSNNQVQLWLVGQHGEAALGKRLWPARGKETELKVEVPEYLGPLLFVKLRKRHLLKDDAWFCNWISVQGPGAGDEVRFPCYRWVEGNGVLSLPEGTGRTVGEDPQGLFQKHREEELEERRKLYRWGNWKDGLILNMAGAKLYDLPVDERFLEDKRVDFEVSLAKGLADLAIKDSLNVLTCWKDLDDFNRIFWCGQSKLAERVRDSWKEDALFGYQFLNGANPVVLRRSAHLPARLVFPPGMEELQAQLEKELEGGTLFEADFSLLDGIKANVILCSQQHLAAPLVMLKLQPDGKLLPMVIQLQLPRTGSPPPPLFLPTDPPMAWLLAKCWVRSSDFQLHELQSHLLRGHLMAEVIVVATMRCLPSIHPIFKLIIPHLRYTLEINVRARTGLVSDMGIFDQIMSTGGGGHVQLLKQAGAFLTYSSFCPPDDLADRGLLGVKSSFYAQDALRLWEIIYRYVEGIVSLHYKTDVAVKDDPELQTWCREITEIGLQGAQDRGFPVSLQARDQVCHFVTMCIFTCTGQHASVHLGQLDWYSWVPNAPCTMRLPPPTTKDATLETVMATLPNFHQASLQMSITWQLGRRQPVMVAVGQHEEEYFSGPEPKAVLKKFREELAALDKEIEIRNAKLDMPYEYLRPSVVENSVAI
Method in brief: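 Recombinant purified human 15-LOX-1 preincubated 10 min with a reversible 15-LOX-1 inhibitor or a 5-LOX inhibitor as control. Then 2 min with an alkene-tagged bis-alkyne probe. Biotinyl phenyl boronic acid was attached to the terminal alkene by oxidative Heck reaction. Equal enzyme amounts were run on Western blot and detected by HRP-streptavidin luminescence, alongside Coomassie staining and no-probe controls.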

[2] = molecular target: T2, endogenous 15-LOX-1 in HeLa cell lysate (Homo sapiens, UniProt P16050); assay: Activity-based labeling in HeLa cell lysate; settings: inhibitor 90 μM; bands also characterized by the 15-LOX-1 antibody
T2 sequence (P16050 1-662): T1 sequence (P16050 1-662)
Method in brief: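 HeLa cell lysate: endogenous enzyme preincubated with inhibitors at 90 μM, then labeled with an alkene-tagged bis-alkyne probe. Biotinylation by oxidative Heck reaction with biotinyl phenyl boronic acid. Blots were first probed with 15-LOX antibody, then stripped and developed with HRP-conjugated streptavidin by on-blot luminescence. Included no-probe controls.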

[3] = molecular target: T3, 15-LOX-1 in tissue lysates from different mice organs (Mus musculus, UniProt P39654); assay: Activity-based labeling in mouse tissue lysates; settings: inhibitor 90 μM, three characteristic bands
T3 sequence (P39654 1-663): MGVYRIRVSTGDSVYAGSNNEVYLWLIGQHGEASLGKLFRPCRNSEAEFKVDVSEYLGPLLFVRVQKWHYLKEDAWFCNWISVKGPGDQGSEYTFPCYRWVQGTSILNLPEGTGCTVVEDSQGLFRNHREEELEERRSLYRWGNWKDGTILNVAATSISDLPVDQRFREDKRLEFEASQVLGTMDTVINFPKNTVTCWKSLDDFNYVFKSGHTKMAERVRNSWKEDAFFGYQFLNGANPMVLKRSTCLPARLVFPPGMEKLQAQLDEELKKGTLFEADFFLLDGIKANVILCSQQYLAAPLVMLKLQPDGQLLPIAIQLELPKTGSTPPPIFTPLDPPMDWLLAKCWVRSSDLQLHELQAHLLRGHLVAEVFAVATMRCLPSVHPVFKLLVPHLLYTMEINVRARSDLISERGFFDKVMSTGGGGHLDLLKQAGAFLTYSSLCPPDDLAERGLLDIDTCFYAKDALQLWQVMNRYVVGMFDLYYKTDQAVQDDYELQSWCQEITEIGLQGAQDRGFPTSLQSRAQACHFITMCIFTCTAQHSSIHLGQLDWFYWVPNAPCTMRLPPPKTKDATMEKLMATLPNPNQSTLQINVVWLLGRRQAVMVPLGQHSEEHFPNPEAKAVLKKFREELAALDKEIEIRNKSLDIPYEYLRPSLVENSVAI
Method in brief: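 Mouse heart tissue lysate: endogenous enzyme preincubated with inhibitors at 90 μM, then labeled with an alkene-tagged bis-alkyne probe. The probe was biotinylated by oxidative Heck coupling with biotinyl phenyl boronic acid. Labeled proteins were detected on blot with HRP-conjugated streptavidin luminescence.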

In the case of `CC(c1cc2ccccc2s1)N(O)C(N)=O` (stereo not shown) [Zileuton], the “effect of inhibitor pre-incubation on N144 labeling of recombinant 15-LOX-1” value [1] is reported as “did not affect the labeling”.

For `c1ccc2c(c1)SCc1c-2[nH]c2ccccc12` [PD-146176], the “effect of inhibitor pre-incubation on N144 labeling of recombinant 15-LOX-1” value [1] was “labeling was clearly inhibited”, the “effect of inhibitor on N144 labeling in HeLa cell lysates” value [2] was “decrease of the labeling” and the “effect of inhibitor on N144 labeling in mouse heart lysate” value [3] was “reduced labeling”.
